Reference: ChEMBL document CHEMBL4052618, “Design, synthesis, SAR discussion, in vitro and in vivo evaluation of novel selective EGFR modulator to inhibit L858R/T790M double mutants” (Eur J Med Chem, 2017)

Key:
[1] = biological target: Cyclin-dependent kinase 1/cyclin B1 (Homo sapiens) (UniProt P06493+P14635); test: Inhibition of CDK1/cyclin B (unknown origin) at 1 uM relative to control; format: protein-complex assay
Mus musculus = test: Toxicity in nude C.B-17 SCID mouse model xenografted with human NCI-H1975 cells assessed as loss of body weight at 5 to 20 mg/kg, ig for 18 days; format: organism-based; conditions: in vivo, po, 432 h
Summary of the method: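 H1975 xenografts were set up by subcutaneous inoculation of 5 × 10^6 cells into C.B-17 SCID mice. At a mean tumor volume of 100-150 mm3, mice were randomized into groups of n = 9. They were dosed intragastrically once daily for 18 days at 5, 10 or 20 mg/kg, given as 0.1 mL/10 g body weight. The control group received PBS, and tumors were caliper-measured twice weekly.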

[2] = biological target: RAC-beta serine/threonine-protein kinase (Homo sapiens) (UniProt P31751); test: Inhibition of AKT2 (unknown origin) at 1 uM relative to control
[3] = biological target: Tyrosine-protein kinase Yes (Homo sapiens) (UniProt P07947); test: Inhibition of YES1 (unknown origin) at 1 uM relative to control
[4] = Half life in rat hepatocytes; format: ADME, cell-based, Hepatocyte
[5] = Intrinsic clearance in monkey liver microsomes; format: ADME, Macaca mulatta, microsome; conditions: rhesus monkey, read-out: CLH
[6] = biological target: Cytoplasmic tyrosine-protein kinase BMX (Homo sapiens) (UniProt P51813); test: Inhibition of BMX (unknown origin) at 1 uM relative to control
[7] = biological target: Hepatocyte growth factor receptor (Homo sapiens) (UniProt P08581); test: Inhibition of MET (cMet) (unknown origin) at 1 uM relative to control
[8] = Intrinsic clearance in human hepatocytes assessed per million cells; format: ADME, cell-based, Hepatocyte
[9] = biological target: Leucine-rich repeat serine/threonine-protein kinase 2 (Homo sapiens) (UniProt Q5S007); test: Inhibition of LRRK2 (unknown origin) at 1 uM relative to control
[10] = Cmax in Sprague-Dawley rat at 10 mg/kg, po administered via gavage after 24 hrs by LC-MS/MS analysis; format: ADME, organism-based; design: dose 10 mg/kg, route oral; conditions: in vivo
Summary of the method: (§1)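 Male Sprague-Dawley rats (200-240 g) received 1 mg/kg by tail-vein injection in 2% DMSO, 20% PEG400 and 78% buffered saline, or 10 mg/kg by oral gavage in 0.5% methylcellulose. Orbital sinus blood was drawn into heparinized tubes at 2, 5, 15 and 30 min and at 1, 2, 4, 8, 12 and 24 h, then centrifuged. Plasma was measured by LC/MS/MS in SRM mode, with non-compartmental analysis.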

[11] = Oral bioavailability in Sprague-Dawley rat at 10 mg/kg administered via gavage after 24 hrs by LC-MS/MS analysis; format: ADME, organism-based; conditions: in vivo; summary of the method: as §1
[12] = biological target: Epidermal growth factor receptor (Homo sapiens, UniProt P00533, L858R/T790M); test: Inhibition of human recombinant cytoplasmic GST-tagged EGFR T790M/L858R double mutant (668 to 1210 residues) expressed in baculovirus using TK-substrate-biotin preincubated for 15 mins followed by substrate addition measured after 60 mins by FRET-based Z'-Lyte assay
[13] = biological target: Ribosomal protein S6 kinase beta-1 (Homo sapiens) (UniProt P23443); test: Inhibition of RPS6KB1 (unknown origin) at 1 uM relative to control
[14] = Half life in Sprague-Dawley rat at 1 mg/kg, iv by LC-MS/MS analysis; format: ADME, organism-based; conditions: in vivo
Summary of the method: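 Male Sprague-Dawley rats (200-240 g) were dosed either by tail vein at 1 mg/kg in 2% DMSO/20% PEG400/78% buffered saline or by oral gavage at 10 mg/kg in 0.5% methylcellulose. Blood was drawn by orbital sinus puncture at 2 min to 24 h into heparin, and plasma was analysed by LC/MS/MS in SRM mode. Parameters came from non-compartmental analysis.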

[15] = biological target: Serine/threonine-protein kinase Sgk1 (Homo sapiens) (UniProt O00141); test: Inhibition of SGK (unknown origin) at 1 uM relative to control
[16] = AUC (0 to 24 hrs) in Sprague-Dawley rat at 10 mg/kg, po administered via gavage by LC-MS/MS analysis; format: ADME, organism-based; design: time < 24 hr, dose 10 mg/kg, route oral; conditions: in vivo
[17] = biological target: MAP kinase-interacting serine/threonine-protein kinase 2 (Homo sapiens) (UniProt Q9HBH9); test: Inhibition of MKNK2 (unknown origin) at 1 uM relative to control
[18] = system: RAF proto-oncogene serine/threonine-protein kinase (Homo sapiens), P04049 [Y340D,Y341D]; test: Inhibition of RAF1 Y340D/Y341D double mutant (unknown origin) at 1 uM relative to control
[19] = biological target: Voltage-gated inwardly rectifying potassium channel KCNH2 (Homo sapiens, UniProt Q12809); test: Inhibition of human ERG expressed in HEK293 cells by lonWorks Quattro analysis; format: cell-based
NCI-H1975 [20] = test: In vivo anti tumor activity against human NCI-H1975 cells xenografted in nude C.B-17 SCID mouse model assessed as relative tumor volume at 10 mg/kg, ig for 18 days measured twice a week relative to control; format: functional
Summary of the method: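 C.B-17 SCID mice received s.c. inoculation of 5 × 10^6 H1975 cells. At 100-150 mm3 they were randomized (n = 9 per group) and dosed intragastrically once daily for 18 days, with PBS as the control. Tumors were measured by caliper twice weekly, with V = length × width²/2. RTV = V/V0, and T/C% = treated mean RTV / control mean RTV × 100.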

[21] = biological target: Tyrosine-protein kinase JAK3 (Homo sapiens) (UniProt P52333); test: Inhibition of JAK3 (unknown origin) at 1 uM relative to control
NCI-H1975 [22] = test: In vivo anti tumor activity against human NCI-H1975 cells xenografted in nude C.B-17 SCID mouse model assessed as tumor volume at 10 mg/kg, ig for 18 days measured twice a week (reference value: 948.05 mm3); format: functional
A-431 = test: Antiproliferative activity against human A431 cells harboring wild-type EGFR; format: functional, cell-based
[23] = biological target: Tyrosine-protein kinase Lyn (Homo sapiens) (UniProt P07948); test: Inhibition of LYN-B (unknown origin) at 1 uM relative to control
[24] = biological target: Glycogen synthase kinase-3 beta (Homo sapiens) (UniProt P49841); test: Inhibition of GSK3B (unknown origin) at 1 uM relative to control
NCI-H1975 [25] = test: Antiproliferative activity against human NCI-H1975 cells harboring EGFR L858R/T790M double mutant; format: functional, cell-based
Summary of the method: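 A431 was grown in EMEM with 10% FBS; HCC827 and NCI-H1975 were grown in RPMI-1640 with 10% FBS. Cell viability experiments were repeated at least three times.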

[26] = biological target: Serine/threonine-protein kinase Chk2 (Homo sapiens) (UniProt O96017); test: Inhibition of CHEK2 (CHK2) (unknown origin) at 1 uM relative to control
[27] = biological target: Dual specificity protein kinase CLK1 (Homo sapiens) (UniProt P49759); test: Inhibition of CLK1 (unknown origin) at 1 uM relative to control
[28] = Half life in mouse liver microsomes; format: ADME, microsome
[29] = biological target: BDNF/NT-3 growth factors receptor (Homo sapiens) (UniProt Q16620); test: Inhibition of NTRK2 (unknown origin) at 1 uM relative to control
Chain of BDNF/NT-3 growth factors receptor (Homo sapiens) (Q16620 32-822 limits assumed): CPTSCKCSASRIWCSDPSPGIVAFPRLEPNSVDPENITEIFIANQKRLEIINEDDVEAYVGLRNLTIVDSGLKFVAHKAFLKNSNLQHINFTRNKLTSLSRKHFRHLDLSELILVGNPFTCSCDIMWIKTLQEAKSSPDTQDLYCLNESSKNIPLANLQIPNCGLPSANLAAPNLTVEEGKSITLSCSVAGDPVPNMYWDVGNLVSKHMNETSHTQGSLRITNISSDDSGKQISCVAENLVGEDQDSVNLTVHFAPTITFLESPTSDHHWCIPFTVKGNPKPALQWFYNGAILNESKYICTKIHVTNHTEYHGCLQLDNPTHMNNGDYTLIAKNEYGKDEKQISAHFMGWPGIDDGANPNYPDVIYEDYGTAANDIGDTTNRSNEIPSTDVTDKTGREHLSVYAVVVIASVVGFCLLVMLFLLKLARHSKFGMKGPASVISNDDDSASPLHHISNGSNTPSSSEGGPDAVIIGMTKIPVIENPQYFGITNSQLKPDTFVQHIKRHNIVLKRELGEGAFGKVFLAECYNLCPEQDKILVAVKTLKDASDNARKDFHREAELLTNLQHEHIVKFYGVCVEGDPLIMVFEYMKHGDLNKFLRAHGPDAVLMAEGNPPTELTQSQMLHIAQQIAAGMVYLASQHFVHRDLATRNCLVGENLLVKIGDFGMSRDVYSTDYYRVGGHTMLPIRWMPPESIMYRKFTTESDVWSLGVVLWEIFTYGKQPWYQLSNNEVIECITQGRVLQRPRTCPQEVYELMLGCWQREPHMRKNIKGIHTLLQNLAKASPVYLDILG

Chain of Epidermal growth factor receptor (P00533 25-1210 T790M/L858R limits assumed): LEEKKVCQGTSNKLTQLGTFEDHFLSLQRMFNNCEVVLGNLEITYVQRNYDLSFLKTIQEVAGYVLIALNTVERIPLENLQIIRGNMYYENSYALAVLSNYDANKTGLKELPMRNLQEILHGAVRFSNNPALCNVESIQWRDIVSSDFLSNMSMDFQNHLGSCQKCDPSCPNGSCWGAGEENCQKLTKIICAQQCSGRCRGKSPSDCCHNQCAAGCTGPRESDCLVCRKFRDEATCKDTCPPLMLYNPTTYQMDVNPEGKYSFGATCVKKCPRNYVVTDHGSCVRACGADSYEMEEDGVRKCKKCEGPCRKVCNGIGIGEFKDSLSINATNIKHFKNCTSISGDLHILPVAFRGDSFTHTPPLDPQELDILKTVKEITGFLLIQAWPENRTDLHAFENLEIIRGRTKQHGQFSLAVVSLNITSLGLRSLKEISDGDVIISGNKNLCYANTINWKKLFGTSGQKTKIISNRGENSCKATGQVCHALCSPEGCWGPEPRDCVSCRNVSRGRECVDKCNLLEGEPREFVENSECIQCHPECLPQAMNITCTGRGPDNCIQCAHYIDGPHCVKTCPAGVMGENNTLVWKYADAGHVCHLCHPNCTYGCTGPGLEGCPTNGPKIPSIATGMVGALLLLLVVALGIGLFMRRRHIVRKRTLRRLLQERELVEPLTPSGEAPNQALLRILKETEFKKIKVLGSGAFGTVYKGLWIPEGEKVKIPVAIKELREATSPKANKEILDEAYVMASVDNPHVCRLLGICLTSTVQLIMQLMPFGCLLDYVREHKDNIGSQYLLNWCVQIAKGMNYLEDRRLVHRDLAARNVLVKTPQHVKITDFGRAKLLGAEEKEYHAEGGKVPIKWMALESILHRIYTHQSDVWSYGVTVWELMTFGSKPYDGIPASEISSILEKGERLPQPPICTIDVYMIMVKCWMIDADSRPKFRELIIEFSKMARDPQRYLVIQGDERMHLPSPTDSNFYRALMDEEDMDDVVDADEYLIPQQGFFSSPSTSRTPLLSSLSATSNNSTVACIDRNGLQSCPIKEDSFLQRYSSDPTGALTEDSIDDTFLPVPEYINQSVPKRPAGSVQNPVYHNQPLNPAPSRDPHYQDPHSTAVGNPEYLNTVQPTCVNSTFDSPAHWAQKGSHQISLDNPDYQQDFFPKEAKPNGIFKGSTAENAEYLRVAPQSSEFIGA
Chain of Voltage-gated inwardly rectifying potassium channel KCNH2 (Q12809 whole entry): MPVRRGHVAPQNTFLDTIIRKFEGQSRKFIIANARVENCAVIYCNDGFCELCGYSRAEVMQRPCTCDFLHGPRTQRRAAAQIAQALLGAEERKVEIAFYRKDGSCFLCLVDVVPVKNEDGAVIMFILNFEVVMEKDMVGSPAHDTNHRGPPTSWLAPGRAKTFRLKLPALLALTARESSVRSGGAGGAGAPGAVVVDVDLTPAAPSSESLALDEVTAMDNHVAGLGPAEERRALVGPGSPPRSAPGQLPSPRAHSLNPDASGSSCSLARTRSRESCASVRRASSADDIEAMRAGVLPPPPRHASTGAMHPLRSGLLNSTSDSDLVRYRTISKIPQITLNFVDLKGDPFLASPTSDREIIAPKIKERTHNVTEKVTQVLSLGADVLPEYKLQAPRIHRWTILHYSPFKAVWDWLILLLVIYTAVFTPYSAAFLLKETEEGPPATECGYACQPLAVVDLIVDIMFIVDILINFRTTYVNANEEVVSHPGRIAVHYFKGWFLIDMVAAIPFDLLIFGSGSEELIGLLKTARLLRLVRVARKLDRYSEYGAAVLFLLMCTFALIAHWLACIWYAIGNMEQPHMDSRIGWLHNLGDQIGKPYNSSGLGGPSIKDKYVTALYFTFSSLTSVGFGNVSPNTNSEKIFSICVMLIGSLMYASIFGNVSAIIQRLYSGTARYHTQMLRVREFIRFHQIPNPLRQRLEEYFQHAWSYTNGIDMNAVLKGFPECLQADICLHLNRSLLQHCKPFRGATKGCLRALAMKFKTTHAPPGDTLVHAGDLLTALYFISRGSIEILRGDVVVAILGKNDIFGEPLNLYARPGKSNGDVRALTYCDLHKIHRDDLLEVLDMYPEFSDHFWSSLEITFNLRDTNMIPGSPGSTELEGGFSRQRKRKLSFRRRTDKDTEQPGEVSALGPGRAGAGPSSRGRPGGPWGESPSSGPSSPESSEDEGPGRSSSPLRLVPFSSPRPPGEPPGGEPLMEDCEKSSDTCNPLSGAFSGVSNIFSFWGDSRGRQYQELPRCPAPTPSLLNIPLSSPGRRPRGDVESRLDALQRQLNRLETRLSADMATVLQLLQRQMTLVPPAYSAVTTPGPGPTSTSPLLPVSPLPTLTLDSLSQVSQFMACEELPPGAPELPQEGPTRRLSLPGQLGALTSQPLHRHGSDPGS
Chain of Ribosomal protein S6 kinase beta-1 (Homo sapiens) (P23443 whole entry, looked up): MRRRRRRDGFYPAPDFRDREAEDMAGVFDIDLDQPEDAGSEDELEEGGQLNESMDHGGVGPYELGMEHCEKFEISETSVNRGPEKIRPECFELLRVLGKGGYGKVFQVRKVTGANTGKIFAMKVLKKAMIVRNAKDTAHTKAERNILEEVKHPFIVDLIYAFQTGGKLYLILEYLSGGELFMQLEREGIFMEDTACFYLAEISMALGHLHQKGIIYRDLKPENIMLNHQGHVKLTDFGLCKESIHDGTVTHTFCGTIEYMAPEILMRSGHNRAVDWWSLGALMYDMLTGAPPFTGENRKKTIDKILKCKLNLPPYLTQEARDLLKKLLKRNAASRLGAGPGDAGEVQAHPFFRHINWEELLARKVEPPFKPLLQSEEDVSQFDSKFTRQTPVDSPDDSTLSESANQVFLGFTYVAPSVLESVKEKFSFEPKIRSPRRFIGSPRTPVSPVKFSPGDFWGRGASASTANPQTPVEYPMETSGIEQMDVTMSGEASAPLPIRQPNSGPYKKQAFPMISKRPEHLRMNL
Chain of Tyrosine-protein kinase JAK3 (Homo sapiens) (P52333 whole entry): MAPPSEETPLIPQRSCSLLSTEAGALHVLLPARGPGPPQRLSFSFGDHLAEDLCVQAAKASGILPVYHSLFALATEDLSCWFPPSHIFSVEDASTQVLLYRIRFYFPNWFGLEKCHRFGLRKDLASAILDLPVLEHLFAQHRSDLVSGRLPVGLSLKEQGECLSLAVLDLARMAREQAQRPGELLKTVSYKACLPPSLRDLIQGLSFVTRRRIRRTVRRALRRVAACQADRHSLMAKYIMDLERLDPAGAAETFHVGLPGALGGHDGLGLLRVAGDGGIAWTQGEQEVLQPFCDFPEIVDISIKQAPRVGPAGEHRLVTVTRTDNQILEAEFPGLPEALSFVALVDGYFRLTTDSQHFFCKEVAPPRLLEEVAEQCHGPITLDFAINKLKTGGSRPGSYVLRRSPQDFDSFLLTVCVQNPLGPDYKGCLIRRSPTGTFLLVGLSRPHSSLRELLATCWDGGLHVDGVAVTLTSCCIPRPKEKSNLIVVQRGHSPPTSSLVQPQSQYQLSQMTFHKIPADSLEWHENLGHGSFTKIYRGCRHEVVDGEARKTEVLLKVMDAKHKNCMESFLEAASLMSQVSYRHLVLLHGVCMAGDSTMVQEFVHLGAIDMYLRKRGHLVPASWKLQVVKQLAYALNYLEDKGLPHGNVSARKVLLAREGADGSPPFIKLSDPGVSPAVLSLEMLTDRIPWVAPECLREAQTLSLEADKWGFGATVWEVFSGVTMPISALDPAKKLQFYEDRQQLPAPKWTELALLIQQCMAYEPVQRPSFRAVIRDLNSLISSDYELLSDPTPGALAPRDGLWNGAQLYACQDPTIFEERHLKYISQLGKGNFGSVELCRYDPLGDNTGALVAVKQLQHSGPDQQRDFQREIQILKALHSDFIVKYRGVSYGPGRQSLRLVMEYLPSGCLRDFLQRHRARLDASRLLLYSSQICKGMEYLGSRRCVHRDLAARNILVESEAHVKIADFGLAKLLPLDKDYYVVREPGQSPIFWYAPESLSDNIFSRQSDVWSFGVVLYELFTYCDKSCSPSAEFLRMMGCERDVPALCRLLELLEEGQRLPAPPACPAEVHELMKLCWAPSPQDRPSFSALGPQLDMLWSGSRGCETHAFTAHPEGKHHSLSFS

C=CC(=O)Nc1cc(Nc2nccc(-c3cn4c5c(cccc35)CCC4)n2)c(OC)cc1N(C)CCN(C)C
inhibition [1]: 5% | Activity (Mus musculus): Non-Toxic | inhibition [2]: 1% | inhibition [3]: 10% | half-life [4]: 33 min | CLint scaled [5]: 64.8 mL/min/kg | inhibition [6]: 80% | inhibition [7]: -2% | CLH [8]: 5 µL/min/10^6 cells | inhibition [9]: 90% | Cmax [10]: 111 ng/mL | bioavailability [11]: 52.4% | IC50 [12]: 2.6 to 2.9 nM | inhibition [13]: -10% | half-life [14]: 270 min | inhibition [15]: 10% | AUC(0-t) at 24 h [16]: 995 ng·h/mL | inhibition [17]: 117% | inhibition [18]: 8% | IC50 [19]: 8.46 µM | T/C (NCI-H1975 [20]): 25.7% | inhibition [21]: 89% | Activity (NCI-H1975 [22]): 239.33 mm3 | IC50 (A-431): 870 nM | inhibition [23]: 15% | inhibition [24]: 7% | IC50 (NCI-H1975 [25]): 103 nM | inhibition [26]: -2% | inhibition [27]: 20% | half-life [28]: 11.9 min | inhibition [29]: -1%
